For data set [1], the target named is Speckle-type POZ protein (Homo sapiens) (UniProt O43791). The data set can be described thus: Binding affinity to recombinant N-terminal GST/His-tagged MATH binding domain SPOP (unknown origin) expressed in Escherichia coli BL21 (DE3) assessed as change in melting temperature at 10 fold compound incubated for 15 mins by nano differential scanning fluorimetry (reference value: -1.7 degreeC). Background: Differential scanning fluorimetry follows unfolding on heating by fluorescence.
Speckle-type POZ protein (Homo sapiens), sequence (O43791 whole entry, the tested form may be a part): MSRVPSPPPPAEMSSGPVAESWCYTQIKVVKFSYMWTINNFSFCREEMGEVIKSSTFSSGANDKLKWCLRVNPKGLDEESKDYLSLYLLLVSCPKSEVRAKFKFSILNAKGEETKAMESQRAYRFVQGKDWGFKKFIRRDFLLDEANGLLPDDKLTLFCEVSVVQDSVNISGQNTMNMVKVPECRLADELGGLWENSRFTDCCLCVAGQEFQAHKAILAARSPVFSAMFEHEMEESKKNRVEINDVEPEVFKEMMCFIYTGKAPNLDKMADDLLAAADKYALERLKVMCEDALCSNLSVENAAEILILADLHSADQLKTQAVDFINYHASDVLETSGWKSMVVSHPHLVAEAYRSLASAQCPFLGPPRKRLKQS

In data set [2] the test system is A498. The data set can be described thus: Antiproliferative activity against human A498 cells assessed as reduction in cell viability incubated for 72 hrs by MTT assay. It is filed as functional, cell-based. To be noted: A498, 72 h. In a few lines: (§1)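 MTT read-out. Cells seeded at 1,000-2,200/well, grown 12 hr at 37 °C before compound, then exposed 72 hr. MTT for 4 hr, formazan dissolved in DMSO, A490 read. Untreated cells = 100% proliferation. IC50 quantitated; mean ± SD, n = 3.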
(In general: Tetrazolium assays rely on reduction of a dye to a coloured formazan, in cell work by metabolically active cells.)

Data set [3] has as its target Speckle-type POZ protein (Homo sapiens) (UniProt O43791). Description: Binding affinity to recombinant N-terminal GST/His-tagged SPOP (unknown origin) MATH binding domain expressed in Escherichia coli BL21 (DE3) assessed as change in melting temperature at 5 fold compound by SYPRO Orange dye based differential scanning fluorimetry (reference value: -1.7 degreeC).
Data set [4] deals with OS-RC-2. Description: Antiproliferative activity against human OS-RC2 cells assessed as reduction in cell viability at 30 uM incubated for 72 hrs by MTT assay relative to control. The format is functional. To be noted: OS-RC-2, 72 h. In a few lines:
(§2)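 MTT read-out. Cells seeded at 1,000-2,200/well, grown 12 hr at 37 °C, then compound added for 72 hr. MTT for 4 hr, formazan dissolved in DMSO, absorbance at 490 nm. Untreated-cell OD taken as 100% proliferation; inhibition reported at 30 μM.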

For data set [5], the system named is OS-RC-2. The data set can be described thus: Antiproliferative activity against human OS-RC2 cells assessed as reduction in cell viability incubated for 72 hrs by MTT assay. It is filed as functional, cell-based. Particulars: OS-RC-2, 72 h. In a few lines:
as §1

The subject of data set [6] is A498. Description: Antiproliferative activity against human A498 cells assessed as reduction in cell viability at 30 uM incubated for 72 hrs by MTT assay relative to control. The format is functional. To be noted: A498, 72 h. In short, it runs like this: as §2
For data set [7], the target named is Speckle-type POZ protein (Homo sapiens) (UniProt O43791). Description: Binding affinity to recombinant N-terminal GST/His-tagged MATH binding domain SPOP (unknown origin) expressed in Escherichia coli BL21 (DE3) assessed as change in melting temperature at 20 fold compound incubated for 15 mins by nano differential scanning fluorimetry (reference value: -3.8 degreeC).

Data set [8] shares this target. Description: Inhibition of SPOP signalling in human OS-RC2 cells assessed as accumulation of PTEN at 5 to 15 uM incubated for 12 hrs by Western blot analysis. The format is cell-based. Background: Immunoblotting shows a protein as a band on a membrane.
Data set [9] concerns OS-RC-2. Description: Inhibition of colony formation in human OS-RC2 cells at 1 to 5 uM incubated for 12 days by crystal violet dye based assay. The format is functional, cell-based. In a few lines:
(§3)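 Cells seeded at 1,000/well, grown 12 days at 37 °C, 5% CO2, medium renewed every 3 days. Fixed with 10% acetic acid/10% methanol for 15 min, stained with 1% crystal violet for 10 min.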

Data set [10] is described as follows: Solubility of compound in cell culture medium in presence of 0.2 % DMSO. The format is physicochemical. In short, it runs like this: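 Solubility determined in cell culture medium containing 0.2% DMSO.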
In data set [11] the test system is A498. The data set can be described thus: Inhibition of colony formation in human A498 cells at 1 to 5 uM incubated for 12 days by crystal violet dye based assay. It is filed as functional, cell-based. In short, it runs like this: as §3
The target of data set [12] is Speckle-type POZ protein (Homo sapiens) (UniProt O43791). Description: Binding affinity to recombinant N-terminal GST/His-tagged SPOP (unknown origin) MATH binding domain expressed in Escherichia coli BL21 (DE3) assessed as change in melting temperature at 10 fold compound by SYPRO Orange dye based differential scanning fluorimetry (reference value: -1.7 degreeC).

For data set [13] the target is unchanged. Description: Binding affinity to recombinant N-terminal GST/His-tagged SPOP (unknown origin) MATH binding domain expressed in Escherichia coli BL21 (DE3) assessed as change in melting temperature at 1 fold compound by SYPRO Orange dye based differential scanning fluorimetry (reference value: -1.7 degreeC).

pIC50: −log10 of the molar value. Activity calls are given as the source filed them. The calls are words filed in the database; no cut-off is given here.

As for `Cc1ccc(CCn2c(=N)c(C(=O)NCCCN3CCOCC3)cc3c(=O)n4cccc(C)c4nc32)cc1`, the ΔTm in data set [1] is 1.8 °C; in [3], 2 °C; in data set [7], 2.1 °C. The pIC50 with A498 [2] was 5.68; with OS-RC-2 [5], 5.24. Besides, the inhibition at 30 µM with OS-RC-2 [4] stood at 94%; in the data set with A498 [6], 91%.
With `COc1ccc(CCn2c(=N)c(C(=O)NCCCN3CCOCC3)cc3c(=O)n4cccc(C)c4nc32)cc1`, the results for the ΔTm in data set [1], in [3] and in [7] were 2.5 °C, 2.7 °C and 3.6 °C, respectively. In addition, the pIC50 with A498 [2] was 5.55; with OS-RC-2 [5] it was 5.19. In addition, the inhibition at 30 µM is 88% in the data set with OS-RC-2 [4] and 90% in the data set with A498 [6].
Regarding `Cc1cccn2c(=O)c3cc(C(=O)NCCCN4CCOCC4)c(=N)n(CCc4ccc(F)cc4)c3nc12`, the shift in melting temperature (ΔTm) stood at 2.5 °C in data set [1], 2 °C in data set [3] and 2.9 °C in data set [7]. The pIC50 with A498 [2] was 5.51; in the data set with OS-RC-2 [5], 5.18. The inhibition at 30 µM worked out at 88% in the data set with OS-RC-2 [4] and 90% with A498 [6].
Consider `Cc1cccn2c(=O)c3cc(C(=O)NCCCN4CCOCC4)c(=N)n(CCc4cccc(F)c4)c3nc12`, for which the inhibition result in data set [8] is “Active”. Also, the shift in melting temperature (ΔTm) in data set [1] worked out at 3.7 °C; in data set [3] it was 4 °C; in data set [7], 5.3 °C. Also, the figures for the negative logarithm of the IC50 (pIC50) in the data set on A498 [2] and in the data set on OS-RC-2 [5] were 5.62 and 5.34, respectively. Moreover, the inhibition at 30 µM with OS-RC-2 [4] was found to be 92%; in the data set on A498 [6], 89%.
As to `Cc1cccn2c(=O)c3cc(C(=O)NCCCN4CCOCC4)c(=N)n(CCc4ccc(Cl)cc4)c3nc12`, the thermal shift (ΔTm) in data set [1] stood at 2.4 °C; in data set [7] it was 3.5 °C. In addition, the values for the pIC50 with A498 [2] and with OS-RC-2 [5] were 5.64 and 5.40, respectively. In addition, the inhibition at 30 µM worked out at 97% in the data set on OS-RC-2 [4] and 90% with A498 [6].
In the case of `Cc1cccn2c(=O)c3cc(C(=O)NC4CCCCC4)c(=N)n(CCc4cccs4)c3nc12`, the inhibition result in [8] was “Active”. The ΔTm in data set [1] and in [7] was 2.7 °C in each case. Further, the figures for the negative-log IC50 (pIC50) in the data set with A498 [2] and in the data set with OS-RC-2 [5] were 5.20 and 5.23, respectively. The inhibition at 30 µM with OS-RC-2 [4] and with A498 [6] was 90% throughout.
As for `Cc1cccn2c(=O)c3cc(C(=O)NCCc4ccccc4)c(=N)n(CCc4cccs4)c3nc12`, the thermal shift (ΔTm) came to 3.5 °C in [1] and 3.7 °C in data set [7]. The negative logarithm of the IC50 (pIC50) was 5.30 with A498 [2] and 4.62 in the data set on OS-RC-2 [5]. Moreover, the inhibition at 30 µM in the data set with OS-RC-2 [4] stood at 52%; in the data set on A498 [6], 85%.
Take `COc1ccc(CCNC(=O)c2cc3c(=O)n4cccc(C)c4nc3n(CCc3cccs3)c2=N)cc1`: the inhibition entry (with OS-RC-2 [9]; in data set [8]; in the data set with A498 [11]) was “Active” each time. Also, the pIC50 is 5.55 in the data set on A498 [2] and 5.38 in the data set with OS-RC-2 [5]. Moreover, the inhibition at 30 µM with OS-RC-2 [4] was 75%; in the data set with A498 [6], 87%. The solubility in data set [10] lay within 2.5 to 5 µM.
For `Cc1cccn2c(=O)c3cc(C(=O)NCCCN4CCOCC4)c(=N)n(CCc4ccccc4)c3nc12`, the inhibition entry in the data set with OS-RC-2 [9] and in the data set on A498 [11] was “Active” each time. The ΔTm in data set [1] was determined as 2.8 °C; in data set [3], 3 °C; in [7], 4 °C. The negative-log IC50 (pIC50) with A498 [2] is 5.57; with OS-RC-2 [5], 5.24. Besides, the results for the inhibition at 30 µM with OS-RC-2 [4] and in the data set with A498 [6] were 90% and 88%, respectively. Further, in data set [10], the solubility was in the range of 30 to 45 µM.
On to `Cc1cccn2c(=O)c3cc(C(=O)NCCCN4CCOCC4)c(=N)n(CCc4ccc(Br)cc4)c3nc12`, for which the inhibition result in the data set on OS-RC-2 [9] and with A498 [11] was “Active” each time. The ΔTm was 2.3 °C in data set [1], 1.3 °C in data set [3] and 3.5 °C in [7]. The negative logarithm of the IC50 (pIC50) with A498 [2] was 5.52; in the data set with OS-RC-2 [5] it was 5.30. Further, the inhibition at 30 µM in the data set on OS-RC-2 [4] stood at 96%; in the data set on A498 [6], 89%. The solubility in data set [10] was 5 to 10 µM.
For `CCN(CC)CCn1c(=N)c(C(=O)NCCCN2CCOCC2)cc2c(=O)n3cccc(C)c3nc21`, the values for the pIC50 in the data set on A498 [2] and in the data set with OS-RC-2 [5] were 5.46 and 5.41, respectively. Also, the inhibition at 30 µM with OS-RC-2 [4] came to 89%; with A498 [6], 86%.
On to `Cc1cccn2c(=O)c3cc(C(=O)NCc4cccnc4)c(=N)n(CCCN4CCOCC4)c3nc12`, for which the thermal shift (ΔTm) in data set [1] worked out at 0 °C; in data set [3], 0.3 °C; in data set [12], 0.3 °C; in data set [13], 0 °C; in [7], 0.2 °C. For the same compound, the negative logarithm of the IC50 (pIC50) in the data set on A498 [2] and in the data set on OS-RC-2 [5] was under 4.30 each time.
In the case of `Cc1cccn2c(=O)c3cc(C(=O)NCCCN4CCOCC4)c(=N)n(CCc4cccs4)c3nc12`, in data set [8], the inhibition entry was “Active”. Also, the ΔTm in [1] was 3.2 °C; in data set [7], 5.1 °C. Besides, the negative-log IC50 (pIC50) was 5.59 in the data set with A498 [2] and 5.12 in the data set with OS-RC-2 [5]. Besides, the values for the inhibition at 30 µM in the data set with OS-RC-2 [4] and with A498 [6] were 82% and 90%, respectively.

A word on the ΔTm: it is the change in melting temperature against a reference sample. Broadly, the pIC50 is the IC50 on a negative log10 scale, so that one unit is a factor of ten. Usually inhibition stands for the share of the control response that was lost under treatment. In general, solubility refers to the dissolved amount per volume that the medium holds.

The values above are taken from ChEMBL document CHEMBL4402603, “Structure-Activity Relationship of SPOP Inhibitors against Kidney Cancer” (J Med Chem, 2020).
